Experiment [1] has as its target D(2) dopamine receptor (Rattus norvegicus, UniProt P61169). As to the kind of experiment: In vitro binding affinity at Dopamine receptor D2 of rat striatal membranes by [3H]-raclopride displacement.
The nature of experiment [2]: (§1) In vitro binding affinity at Sigma opioid receptor type 1 on guinea pig brain membranes by [3H]pentazocine displacement. Also on record: species or system Membrane.
Experiment [3] can be described thus: as §1. On the set-up: species or system Membrane. An outline of the steps: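 IC50 from displacement curves at 10 concentrations of each compound, each run in duplicate. Values are means of 1–3 separate experiments, with variation between experiments below 15%.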
This is another data set of the same source.

Sequence of D(2) dopamine receptor (P61169 whole entry): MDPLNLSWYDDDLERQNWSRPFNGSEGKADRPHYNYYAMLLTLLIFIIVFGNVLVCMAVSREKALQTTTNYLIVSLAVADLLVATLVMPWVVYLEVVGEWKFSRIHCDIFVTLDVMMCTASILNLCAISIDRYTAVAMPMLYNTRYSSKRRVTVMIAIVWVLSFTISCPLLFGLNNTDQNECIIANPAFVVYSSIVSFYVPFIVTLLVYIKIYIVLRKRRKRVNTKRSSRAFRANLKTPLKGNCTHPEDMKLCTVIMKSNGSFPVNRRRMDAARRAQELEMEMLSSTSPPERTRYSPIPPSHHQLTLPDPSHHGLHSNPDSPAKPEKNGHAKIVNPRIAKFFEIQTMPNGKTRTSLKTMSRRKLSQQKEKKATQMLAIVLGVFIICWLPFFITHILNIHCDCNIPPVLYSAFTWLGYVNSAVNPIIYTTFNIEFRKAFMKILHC

The term IC50 denotes the point on the concentration scale where inhibition reaches its midpoint. The low end stands for inhibition by little substance, the high end for a need for much substance. As for `COc1ccc(CCN2CCCC2)cc1OCCc1ccccc1`, in experiment [1], the half-maximal inhibitory concentration (IC50) was over 1000 nM.

On to `CCCNC(CC)Cc1ccc(OC)c(OCCc2ccccc2)c1` (stereo unspecified), for which the figures for the IC50 in experiment [1] and in experiment [2] were over 1000 nM and 1.8 nM, respectively.

`CCCN(CCC)C(CC)Cc1ccc(OC)c(OCCc2ccccc2)c1` (stereo unspecified) displayed a half-inhibitory concentration (IC50) in experiment [1] of over 1000 nM.

Turning to `CCCNC(CCC)Cc1ccc(OC)c(OCCc2ccccc2)c1` (stereo unspecified), the concentration for half-maximal inhibition (IC50) in experiment [1] is over 1000 nM; in experiment [2], 4.1 nM.

Turning to `CCCCC(Cc1ccc(OC)c(OCCc2ccccc2)c1)NCCC` (stereo unspecified) [listing 1 of 2 here], the IC50 was over 1000 nM in experiment [1] and 1.9 nM in experiment [2].

With `CCCCCCC(Cc1ccc(OC)c(OCCc2ccccc2)c1)NCCC` (stereo unspecified), the concentration for half-maximal inhibition (IC50) in experiment [1] is over 1000 nM; in experiment [2] it was 8.1 nM.

As for `CCCC(Cc1ccc(OC)c(OCCc2ccccc2)c1)N(CCC)CCC` (stereo unspecified), the IC50 in experiment [1] was over 1000 nM; in experiment [2], 8.2 nM.

As to `CCCN(CCC)CCc1ccc(OC)c(OCCc2ccccc2)c1`, the IC50 is over 1000 nM in experiment [1] and 1.5 nM in experiment [3].

With `CCCCC(Cc1ccc(OC)c(OCCc2ccccc2)c1)NCCC` (stereo unspecified) [listing 2 of 2 here], in experiment [2], the half-inhibitory concentration (IC50) turned out to be 34 nM.

`COc1ccc(CCN)cc1OCCc1ccccc1` registered an IC50 in experiment [1] of over 1000 nM.

In turn, `CCCNCCc1ccc(OC)c(OCCc2ccccc2)c1` gave an IC50 in experiment [1] of over 1000 nM.

Regarding `CCCCCC(Cc1ccc(OC)c(OCCc2ccccc2)c1)NCCC` (stereo unspecified), the 50% inhibitory concentration (IC50) in experiment [1] was over 1000 nM; in experiment [2], 2.2 nM.

With `CCCNC(CCC(C)C)Cc1ccc(OC)c(OCCc2ccccc2)c1` (single isomer, unassigned; (-)), the IC50 in experiment [1] is over 1000 nM; in experiment [2], 0.5 nM.

Regarding `CCCCC(Cc1ccc(OC)c(OCCc2ccccc2)c1)NCCC` (single isomer, unassigned; (-)), the IC50 in experiment [1] is over 1000 nM; in experiment [2] it was 0.7 nM.

Take `CCCNC(CCC(C)C)Cc1ccc(OC)c(OCCc2ccccc2)c1` (stereo in doubt; 6i(+)): the IC50 in experiment [2] worked out at 22 nM.

As to `CCCNC(CCC(C)C)Cc1ccc(OC)c(OCCc2ccccc2)c1` (stereo in doubt; 6i), the results for the IC50 in experiment [1] and in experiment [2] were over 1000 nM and 1.6 nM, respectively.

Source of the values: ChEMBL document CHEMBL1132405, “Synthesis and SAR of 1-alkyl-2-phenylethylamine derivatives designed from N,N-dipropyl-4-methoxy-3-(2-phenylethoxy)phenylethylamine to discover sigma(1) ligands” (J Med Chem, 1999).
